The values below come from ChEMBL document CHEMBL4706575, “Nonpeptidic quinazolinone derivatives as dual nucleotide-binding oligomerization domain-like receptor 1/2 antagonists for adjuvant cancer chemotherapy” (Eur J Med Chem, 2020).

Activity calls are given as the source filed them. The rule behind the calls is not given here.

Holding throughout (type): cell-based
Assay [1] concerns the target T1, Nucleotide-binding oligomerization domain-containing protein 1 (Homo sapiens) (UniProt Q9Y239).
T1 sequence (whole entry): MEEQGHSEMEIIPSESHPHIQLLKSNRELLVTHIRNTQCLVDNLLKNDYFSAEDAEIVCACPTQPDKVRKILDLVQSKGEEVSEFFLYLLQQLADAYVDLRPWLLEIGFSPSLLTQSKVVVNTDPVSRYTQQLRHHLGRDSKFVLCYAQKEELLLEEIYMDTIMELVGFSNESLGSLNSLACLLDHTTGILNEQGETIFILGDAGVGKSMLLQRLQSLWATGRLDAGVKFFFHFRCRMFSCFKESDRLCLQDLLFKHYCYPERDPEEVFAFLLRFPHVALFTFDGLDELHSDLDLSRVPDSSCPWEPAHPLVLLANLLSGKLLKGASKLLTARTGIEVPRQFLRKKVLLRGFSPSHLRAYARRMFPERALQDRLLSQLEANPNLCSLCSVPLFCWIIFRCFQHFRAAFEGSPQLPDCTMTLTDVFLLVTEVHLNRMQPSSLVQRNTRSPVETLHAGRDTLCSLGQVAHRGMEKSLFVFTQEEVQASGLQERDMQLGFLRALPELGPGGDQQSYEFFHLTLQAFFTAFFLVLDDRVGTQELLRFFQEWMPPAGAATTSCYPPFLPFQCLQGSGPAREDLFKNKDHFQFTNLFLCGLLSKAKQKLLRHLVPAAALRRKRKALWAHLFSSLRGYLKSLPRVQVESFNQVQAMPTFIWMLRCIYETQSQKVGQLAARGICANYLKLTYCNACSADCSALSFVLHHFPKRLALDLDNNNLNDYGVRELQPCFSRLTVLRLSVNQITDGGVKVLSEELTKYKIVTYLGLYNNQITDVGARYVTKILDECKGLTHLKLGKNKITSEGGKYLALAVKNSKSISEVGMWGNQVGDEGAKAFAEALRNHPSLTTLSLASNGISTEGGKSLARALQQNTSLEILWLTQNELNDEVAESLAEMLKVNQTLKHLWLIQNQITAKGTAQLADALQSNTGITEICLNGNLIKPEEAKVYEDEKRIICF
In words: Antagonist activity at NOD1 in HEK-Blue hNOD1 cells assessed as inhibition of C12-iE-DAP-induced NFkappaB activation-mediated SEAP release at 5 uM preincubated for 3 hrs followed by C12-iE-DAP addition and measured after 20 hrs by spectrophotometric method relative to control. The settings on record: filed as antagonist, time 23.0 hrs.

Assay [2] addresses T1, Nucleotide-binding oligomerization domain-containing protein 1 (Homo sapiens). Put plainly: Antagonist activity at NOD1 in human THP-1 cells assessed as inhibition of C12-iE-DAP-induced increase in RIP2 phosphorylation at 1 to 10 uM preincubated for 1 hr followed by C12-iE-DAP addition and measured after 30 mins by Western blot analysis. The settings on record: filed as antagonist, dose 1-10 µM, time 1.5 hrs. The gist of the method:
(§1)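 Serum-starved THP-1 cells pretreated with compound (1.0 or 10 µM) or without for 1 h. Then C12-iE-DAP 500 ng/mL (NOD1) or MDP (NOD2) for 30 min. Lysed in cold whole-cell buffer. Western blot for IκBα and for total and phospho RIP2, IKKα/β, p65, JNK, p38 and ERK1/2. β-actin as loading control.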

Assay [3] shares this target. Put plainly: Antagonist activity at NOD1 in human THP-1 cells assessed as inhibition of C12-iE-DAP-induced increase in p65 phosphorylation at 1 to 10 uM preincubated for 1 hr followed by C12-iE-DAP addition and measured after 30 mins by Western blot analysis. The settings on record: filed as antagonist, dose 1-10 µM, time 1.5 hrs. The method, boiled down: as §1
Assay [4] has the same target. Put plainly: Antagonist activity at NOD1 in human THP-1 cells assessed as inhibition of C12-iE-DAP-induced increase in p38 phosphorylation at 1 to 10 uM preincubated for 1 hr followed by C12-iE-DAP addition and measured after 30 mins by Western blot analysis. The settings on record: filed as antagonist, dose 1-10 µM, time 1.5 hrs. The gist of the method: as §1
Assay [5] shares this target. Put plainly: Antagonist activity at NOD1 in human THP-1 cells assessed as inhibition of C12-iE-DAP-induced increase in JNK phosphorylation at 1 to 10 uM preincubated for 1 hr followed by C12-iE-DAP addition and measured after 30 mins by Western blot analysis. The settings on record: filed as antagonist, dose 1-10 µM, time 1.5 hrs. The gist of the method:
as §1

The target in assay [6] is T2, Nucleotide-binding oligomerization domain-containing protein 2 (Homo sapiens, UniProt Q9HC29). In words: Antagonist activity at NOD2 in human THP-1 cells assessed as inhibition of MDP-induced increase in IKKalpha/beta phosphorylation preincubated for 1 hr followed by MDP addition and measured after 30 mins by Western blot analysis. The note with it: filed as antagonist, dose 1-10 µM, time 1.5 hrs. The method, boiled down:
as §1

Assay [7] deals with T2, Nucleotide-binding oligomerization domain-containing protein 2. In words: Antagonist activity at NOD2 in human THP-1 cells assessed as inhibition of MDP-induced increase in p65 phosphorylation preincubated for 1 hr followed by MDP addition and measured after 30 mins by Western blot analysis. The note with it: filed as antagonist, dose 1-10 µM, time 1.5 hrs. The gist of the method:
as §1

The target is the same in assay [8]. In words: Antagonist activity at NOD2 in human THP-1 cells assessed as inhibition of MDP-induced increase in p38 phosphorylation preincubated for 1 hr followed by MDP addition and measured after 30 mins by Western blot analysis. The settings on record: filed as antagonist, dose 1-10 µM, time 1.5 hrs. The method, boiled down: as §1
The target is the same in assay [9]. In words: Antagonist activity at NOD2 in human THP-1 cells assessed as inhibition of MDP-induced IkappaBalpha degradation preincubated for 1 hr followed by MDP addition and measured after 30 mins by Western blot analysis. The settings on record: filed as antagonist, dose 1-10 µM, time 1.5 hrs. The gist of the method: as §1
Assay [10] has as its target T1, Nucleotide-binding oligomerization domain-containing protein 1 (Homo sapiens). In words: Antagonist activity at NOD1 in human THP-1 cells assessed as inhibition of C12-iE-DAP-induced IL6 mRNA expression preincubated for 1 hr followed by C12-iE-DAP addition and measured after 90 mins by qRT-PCR analysis. The settings on record: filed as antagonist, dose 1-10 µM, time 150.0 min. The gist of the method: (§2)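 THP-1 cells in RPMI-1640 with 10% FBS, treated with compound (1.0 or 10 µM) or vehicle for 1 h. Then stimulated 90 min with C12-iE-DAP 500 ng/mL (NOD1) or MDP (NOD2). IL-6, TNF-α and IL-8 mRNA measured by qRT-PCR. Mean ± SD, n = 6, two-tailed t-test.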

The target is the same in assay [11]. Put plainly: Antagonist activity at NOD1 in human THP-1 cells assessed as inhibition of C12-iE-DAP-induced TNFalpha mRNA expression preincubated for 1 hr followed by C12-iE-DAP addition and measured after 90 mins by qRT-PCR analysis. The note with it: filed as antagonist, dose 1-10 µM, time 150.0 min. The method, boiled down: as §2
For assay [12] the target is unchanged. Put plainly: Antagonist activity at NOD1 in human THP-1 cells assessed as inhibition of C12-iE-DAP-induced IL8 mRNA expression preincubated for 1 hr followed by C12-iE-DAP addition and measured after 90 mins by qRT-PCR analysis. The settings on record: filed as antagonist, dose 1-10 µM, time 150.0 min. The method, boiled down:
as §2

For assay [13], the target named is T2, Nucleotide-binding oligomerization domain-containing protein 2. Put plainly: Antagonist activity at NOD2 in human THP-1 cells assessed as inhibition of MDP-induced IL6 mRNA expression preincubated for 1 hr followed by MDP addition and measured after 90 mins by qRT-PCR analysis. The settings on record: filed as antagonist, dose 1-10 µM, time 150.0 min. The gist of the method: as §2

The target is the same in assay [14]. Put plainly: Antagonist activity at NOD2 in human THP-1 cells assessed as inhibition of MDP-induced TNFalpha mRNA expression preincubated for 1 hr followed by MDP addition and measured after 90 mins by qRT-PCR analysis. The note with it: filed as antagonist, dose 1-10 µM, time 150.0 min. The method, boiled down:
as §2

For assay [15] the target is unchanged. Put plainly: Antagonist activity at NOD2 in human THP-1 cells assessed as inhibition of MDP-induced IL8 mRNA expression preincubated for 1 hr followed by MDP addition and measured after 90 mins by qRT-PCR analysis. The note with it: filed as antagonist, dose 1-10 µM, time 150.0 min. The gist of the method: as §2

T2 sequence (Q9HC29 whole entry, the tested form may be a part): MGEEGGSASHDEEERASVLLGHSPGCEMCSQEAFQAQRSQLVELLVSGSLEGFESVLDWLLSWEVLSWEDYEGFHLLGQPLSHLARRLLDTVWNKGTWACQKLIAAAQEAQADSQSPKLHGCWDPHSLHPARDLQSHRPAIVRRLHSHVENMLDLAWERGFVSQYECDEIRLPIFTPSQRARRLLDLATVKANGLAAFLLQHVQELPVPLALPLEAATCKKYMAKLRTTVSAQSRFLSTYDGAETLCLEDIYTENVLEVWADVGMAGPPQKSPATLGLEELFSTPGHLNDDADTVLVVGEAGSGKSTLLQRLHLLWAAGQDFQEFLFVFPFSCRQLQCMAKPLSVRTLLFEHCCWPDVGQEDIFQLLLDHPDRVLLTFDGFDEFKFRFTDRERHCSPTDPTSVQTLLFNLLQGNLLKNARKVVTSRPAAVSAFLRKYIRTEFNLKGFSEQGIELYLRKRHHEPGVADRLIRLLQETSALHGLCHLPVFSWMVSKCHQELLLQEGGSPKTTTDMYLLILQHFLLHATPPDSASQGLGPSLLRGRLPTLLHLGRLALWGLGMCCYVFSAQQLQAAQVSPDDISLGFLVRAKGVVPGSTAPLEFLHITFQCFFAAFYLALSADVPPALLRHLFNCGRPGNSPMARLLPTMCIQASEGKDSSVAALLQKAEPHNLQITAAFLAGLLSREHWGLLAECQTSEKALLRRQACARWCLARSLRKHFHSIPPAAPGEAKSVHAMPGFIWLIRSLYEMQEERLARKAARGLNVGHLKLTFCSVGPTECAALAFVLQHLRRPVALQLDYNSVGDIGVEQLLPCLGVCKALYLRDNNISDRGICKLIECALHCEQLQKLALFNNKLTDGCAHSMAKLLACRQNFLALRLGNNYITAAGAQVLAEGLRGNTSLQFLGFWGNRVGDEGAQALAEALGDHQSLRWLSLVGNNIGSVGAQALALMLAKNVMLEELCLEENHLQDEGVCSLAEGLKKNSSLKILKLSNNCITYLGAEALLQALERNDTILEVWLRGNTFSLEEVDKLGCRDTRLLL

As for `O=C(NCCCOc1ccc(C(F)(F)F)cc1)c1cc2ncn(CC(=O)N3CCCC(F)(F)C3)c(=O)c2cc1-c1cccc(Cl)c1`, the inhibition in [1] was 91.4%; in [6], “Dose-dependent effect”; in [7], “Dose-dependent effect”; in assay [8], “Dose-dependent effect”; in assay [9], “Dose-dependent effect”; in assay [10], “Dose-dependent effect”. The inhibition result in assay [11], in assay [12], in assay [13], in [14] and in assay [15] was “Dose-dependent effect” in each case. Besides, the inhibition result in assay [2], in assay [3], in assay [4] and in [5] was “Active” in each case.
